Source: PubChem BioAssay (Sanford-Burnham Center for Chemical Genomics)
In the library only some 0.77% were active in any assay of this set; here they are far more common.
mIAP inh = blocks mouse intestinal alkaline phosphatase. purified mouse IAP, CDP-Star luminescence, 30 min. inhibition, % at 10 µM. actives 0.2% (n = 330,000). AID 2806;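 active = inhibition of at least 40% at 10 µM in the primary screen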;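 also: plate controls were DMSO with enzyme for no effect and no enzyme wells for full effect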
bIAP inhibitor = blocks bovine intestinal alkaline phosphatase activity; purified bovine IAP, CDP-star luminescence, 30 min; inhibition, % at 20 µM; 190,000 tested, under 10 active; AID 1019;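 active = over 50% inhibition of intestinal alkaline phosphatase at 20 µM in the single-dose screen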
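System: purified bovine intestinal alkaline phosphatase (IAP) enzyme; Input: IAP diluted 1/65,000,000 in the well; Measured by: CDP-star luminescence signal; Compound dosing: 20 µM single dose; Incubation: 30 min reaction at room temperature.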
hIAP inh = human IAP inhibition. P09923. purified IAP, CDP-Star luminescence, 30 min. inhibition, % at 10 µM. actives 0.12% (n = 330,000). AID 2544;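 active = inhibition reaching a set limit with compound at 10 µM in the primary screen, cut at about 35% in these data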;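 also: plate controls were DMSO wells with enzyme for no effect and no-enzyme buffer wells for full effect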
Target sequence (P09923 whole entry, looked up): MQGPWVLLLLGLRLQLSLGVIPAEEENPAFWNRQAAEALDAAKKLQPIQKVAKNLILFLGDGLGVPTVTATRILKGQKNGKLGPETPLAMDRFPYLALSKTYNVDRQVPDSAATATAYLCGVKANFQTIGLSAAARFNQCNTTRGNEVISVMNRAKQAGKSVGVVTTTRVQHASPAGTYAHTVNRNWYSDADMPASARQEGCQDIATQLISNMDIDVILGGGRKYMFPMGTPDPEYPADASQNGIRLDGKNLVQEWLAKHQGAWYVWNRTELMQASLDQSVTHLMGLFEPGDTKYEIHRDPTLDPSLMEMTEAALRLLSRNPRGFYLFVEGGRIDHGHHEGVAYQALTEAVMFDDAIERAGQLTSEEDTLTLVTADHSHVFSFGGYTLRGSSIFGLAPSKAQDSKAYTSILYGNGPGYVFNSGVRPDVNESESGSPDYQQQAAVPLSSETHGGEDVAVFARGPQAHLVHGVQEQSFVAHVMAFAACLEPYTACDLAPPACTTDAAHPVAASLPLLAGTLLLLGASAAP
hIAP activ = increases human intestinal alkaline phosphatase activity | P09923 | purified human IAP, CDP-Star luminescence, 30 min; active compounds read high; 1 = vehicle-only enzyme, 0 = enzyme-free background | activation factor at 10 µM | actives 0.16% (n = 330,000) | AID 2524;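 active = activation factor of the enzyme at least 2-fold when tested at 20 µM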
bIAP activator = increases bovine intestinal alkaline phosphatase activity. purified bovine IAP, CDP-star luminescence, 30 min; active compounds read high; fold of DMSO-control signal, blank-subtracted. actives 0.17% (n = 200,000). activation factor at 20 µM;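 active = activation factor of 2 or more at 20 µM, a signal rise over negative controls twice the positive control's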
mIAP act = increases mouse intestinal alkaline phosphatase activity; muIAP, CDP-Star luminescence, 30 min; active compounds read high; 1 = vehicle-only enzyme signal, 0 = enzyme-free wells; activation factor at 10 µM; actives 0.24% (n = 330,000); AID 2805;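 active = activation factor of at least 2 at 20 µM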
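System: mouse IAP enzyme. Reagent: CDP-Star chemiluminescent phosphatase substrate. Benchmarks: DMSO wells, no-enzyme wells. Times: 30 min enzyme-substrate-compound incubation at room temperature. Detection: luminescence from enzymatic CDP-Star hydrolysis. Doses: test compounds delivered from DMSO solution.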
hIAP act confirm = human IAP activation confirmation | AID 434926 | shares compounds with hIAP activ | purified IAP, CDP-Star luminescence, 30 min; active compounds read low | actives 10% (n = 880) | activation (%Activity, negative = activation), % at 8.3 µM;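 active = at least twofold enzyme activation in any of six single-dose repeats, which the averaged readout prints as negative percent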
* = called active by the depositor.

COc1ccc(S(=O)(=O)N(C)C[C@H]2Oc3ccc(NC(=O)C4CCCCC4)cc3C(=O)N([C@H](C)CO)C[C@@H]2C)cc1 was read as mIAP inh -37, hIAP inh 0, hIAP activ 1 and mIAP act 1.4.
`Cc1cccc(N(C)Cc2nnc(-c3cccc(Br)c3)o2)c1` gave mIAP inh -4, hIAP inh -8, hIAP activ 1.1 and mIAP act 1.
COc1cc(C(=O)NNC(=O)c2cc(-c3ccccc3)n[nH]2)cc(OC)c1C was read as mIAP inh -6, hIAP inh -149, hIAP activ 2.5*, mIAP act 1.1 and hIAP act confirm -42.
For N#C/C(=C\c1ccc(O)c(O)c1)C(=O)Nc1ccccc1 the results were mIAP inh 25, hIAP inh 52*, hIAP activ 0.48, mIAP act 0.75 and hIAP act confirm 3.
`O=C(O)COc1ccc2c3c(c(=O)oc2c1)CCCC3` gave mIAP inh -2, bIAP inhibitor -4, hIAP inh 0, hIAP activ 1, bIAP activator 1 and mIAP act 1.
Screening COc1ccc(C(=O)Nc2cccc3c2C(=O)NC3=O)cc1S(=O)(=O)N1CCOCC1 returned mIAP inh 7, bIAP inhibitor -7, hIAP inh 36*, hIAP activ 0.64, bIAP activator 1.1, mIAP act 0.93 and hIAP act confirm -85*.
Screening COc1ccc(-c2nc(-c3ccccn3)no2)cc1 returned mIAP inh 6, bIAP inhibitor 11, hIAP inh -8, hIAP activ 1.1, bIAP activator 0.9 and mIAP act 0.94.
`CCCOC(=O)c1ccc(Oc2c(-c3ccc(O)cc3O)n[nH]c2C)cc1` gave mIAP inh -12, bIAP inhibitor -48, hIAP inh -132, hIAP activ 2.3*, bIAP activator 1.5, mIAP act 1.1 and hIAP act confirm -62.
CCc1ccc(-n2c(SCC(=O)Nc3cc(C)[nH]n3)nc3[nH]ncc3c2=O)cc1 was read as mIAP inh 6, bIAP inhibitor -63, hIAP inh -118, hIAP activ 2.2*, bIAP activator 1.6, mIAP act 0.94 and hIAP act confirm -5.
`Cc1ccccc1CN1CCC(CNC(=O)Nc2ccc(F)cc2F)CC1` gave mIAP inh -38, hIAP inh -16, hIAP activ 1.2 and mIAP act 1.4.
`CCOc1ccc(CCNC(=O)CCNC(=O)c2ccccc2Cl)cc1OCC` gave mIAP inh 1, hIAP inh -33, hIAP activ 1.3 and mIAP act 0.99.
For CCCSc1n[nH]c(NC(C)=O)n1 the results were mIAP inh 7, bIAP inhibitor 0, hIAP inh -3, hIAP activ 1, bIAP activator 1 and mIAP act 0.93.
`Cc1ccc(N(CC2CO2)S(=O)(=O)c2ccc([N+](=O)[O-])cc2)cc1` (configuration not stated) gave mIAP inh 2, hIAP inh 13, hIAP activ 0.87 and mIAP act 0.98.
For CCCCCCCn1c(=N)n(CC(=O)c2ccco2)c2ccccc21 the results were mIAP inh 6, bIAP inhibitor 1, hIAP inh 37*, hIAP activ 0.63, bIAP activator 1, mIAP act 0.94 and hIAP act confirm -50*.
Screening Cc1ccc(/C=C/C(=O)N(Cc2cccs2)C2CCS(=O)(=O)C2)cc1 (configuration not stated) returned mIAP inh -8, hIAP inh -3, hIAP activ 1 and mIAP act 1.1.
Screening COc1ccccc1CNC(=O)CN(c1ccc(C)cc1)S(=O)(=O)c1c(C)noc1C returned mIAP inh 4, hIAP inh 38*, hIAP activ 0.62, mIAP act 0.96 and hIAP act confirm 32.
For O=C(NCC1COc2ccccc2O1)c1cccc(S(=O)(=O)N2CCN(c3ccccc3)CC2)c1 (configuration not stated) the results were mIAP inh 8, hIAP inh 22, hIAP activ 0.78 and mIAP act 0.92.
`Cc1ccc(SC(C)C(=O)Nc2ncn[nH]2)cc1` (configuration not stated) gave mIAP inh -16, bIAP inhibitor -52, hIAP inh -139, hIAP activ 2.4*, bIAP activator 1.5, mIAP act 1.2 and hIAP act confirm 11.
`O=C(c1cccc(F)c1)N1CCN(C(=O)C(c2ccccc2)c2ccccc2)CC1` gave mIAP inh 5, hIAP inh -4, hIAP activ 1 and mIAP act 0.95.
For COc1ccc2nc(N3CCC(O)CC3)c(C#N)cc2c1 the results were mIAP inh -4, bIAP inhibitor -44, hIAP inh 35*, hIAP activ 0.65, bIAP activator 1.4, mIAP act 1 and hIAP act confirm 20.
CC(Cc1ccc(Cl)cc1)N1CCC(n2nccc2NC(=O)C2CCCC2)CC1 (configuration not stated) was read as mIAP inh -83, hIAP inh -128, hIAP activ 2.3*, mIAP act 1.8 and hIAP act confirm -3.
`O=C(CNC(=S)N(CCCN1CCOCC1)Cc1cccs1)NCc1ccc(Cl)cc1` gave mIAP inh -8, hIAP inh -186, hIAP activ 2.9*, mIAP act 1.1 and hIAP act confirm -51.
Screening CCN(Cc1ccccc1)C(=O)CN1C(=O)COc2ccc(S(=O)(=O)NC3CCCC3)cc21 returned mIAP inh -3, hIAP inh -2, hIAP activ 1 and mIAP act 1.
For O=C(NC(=O)c1ccccc1)Nc1cccc(S(=O)(=O)N2CCCCC2)c1 the results were mIAP inh 5, hIAP inh 2, hIAP activ 0.98 and mIAP act 0.95.
NC1=NN=C(N2N=C(c3ccccc3)CC2(O)C(F)(F)F)n2ncnc2C1 (configuration not stated) was read as mIAP inh 28, bIAP inhibitor -41, hIAP inh -10, hIAP activ 1.1, bIAP activator 1.4 and mIAP act 0.72.
COc1ccc(C(=O)OCC(=O)c2c(N)n(C)c(=O)n(C)c2=O)c(OC)c1OC was read as mIAP inh -13, hIAP inh -14, hIAP activ 1.1 and mIAP act 1.1.
For O=C(CCN1C(=O)/C(=C/c2ccccc2)SC1=S)NC1CCS(=O)(=O)C1 (configuration not stated) the results were mIAP inh 5, hIAP inh -31, hIAP activ 1.3 and mIAP act 0.95.
For O=C(CSc1ncn[nH]1)NNC(=O)c1ccccc1 the results were mIAP inh 8, hIAP inh -123, hIAP activ 2.2*, mIAP act 0.92 and hIAP act confirm -23.
